Consider 2 compounds from ChEMBL document CHEMBL3112487, “Synthesis and antifungal activity of ASP9726, a novel echinocandin with potent Aspergillus hyphal growth inhibition” (2014).

Converted amounts (≈) assume the structure as drawn. The source made the active and inactive calls. No cut-off for these calls is given here.

Experiment [1] deals with Aspergillus fumigatus. The experiment in a line: Antifungal activity against Aspergillus fumigatus 20030 in ICR mouse invasive pulmonary aspergillosis model assessed as survival rate at 3 mg/kg, iv qd administered for 10 days measured on day 11 relative to control. In kind it is functional.
A further experiment concerns Candida parapsilosis. The experiment in a line: Antifungal activity against Candida parapsilosis 20009 in human serum assessed as hyphal growth inhibition after 48 hrs by microscopic analysis. In kind it is functional. Particulars: Lodderomyces parapsilosis, 20009, Serum. The essentials:
(§1)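 Susceptibility testing followed CLSI M27-A3 or M38-A2 standards, using human serum as the growth medium. Fungi were exposed to drug and incubated at 37 °C under 5% CO2 for 48 h.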

The subject of the next experiment is Candida albicans. The experiment can be described thus: Antifungal activity against Candida albicans 20015 in human serum assessed as hyphal growth inhibition after 48 hrs by microscopic analysis. In kind it is functional. Particulars: Candida albicans, 20015, Serum. The essentials:
as §1

For experiment [2], the system named is Aspergillus fumigatus. The experiment in a line: Antifungal activity against Aspergillus fumigatus 20024 in human serum assessed as formation of small, rounded and compact microcolonies with severely stunted hypha at 4 fold MEC after 48 hrs by microscopic analysis. The format is functional, organism-based.
Experiment [3] concerns Aspergillus fumigatus. The experiment in a line: Antifungal activity against Aspergillus fumigatus 20030 in ICR mouse invasive pulmonary aspergillosis model assessed as survival rate at 1.5 mg/kg, iv qd administered for 10 days measured on day 11 relative to control. The format is functional.
The next experiment concerns Nakaseomyces glabratus. The experiment can be described thus: Antifungal activity against echinocandin-resistant Candida glabrata FP2307 in human serum assessed as hyphal growth inhibition after 48 hrs by microscopic analysis. The format is functional. The essentials:
as §1

Experiment [4] relates to Aspergillus fumigatus. The experiment can be described thus: Antifungal activity against Aspergillus fumigatus 20024 in human serum assessed as hyphal growth inhibition after 48 hrs by microscopic analysis. To be noted: Aspergillus fumigatus, 20024, Serum. In kind it is functional. The essentials: as §1
Experiment [5] relates to Aspergillus fumigatus. The experiment in a line: Antifungal activity against Aspergillus fumigatus 20024 in human serum assessed as formation of large microcolonies with elongated hypha in all direction at 4 fold MEC after 48 hrs by microscopic analysis. In kind it is functional, organism-based.

For `COc1cc(C[C@@H](O)[C@@H]2NC(=O)[C@@H]3C[C@@H](O)CN3C(=O)[C@H]([C@@H](C)O)NC(=O)[C@@H](NC[C@H]3CC[C@H](c4nnc(-c5ccc(N6CCC(OC)(C7CCCCC7)CC6)cc5)s4)CC3)C[C@@H](O)CNC(=O)[C@@H]3[C@@H](O)[C@@H](C)CN3C(=O)[C@H]([C@H](O)CCNC(CO)CO)NC2=O)ccc1O`, the survival at 3 mg/kg with Aspergillus fumigatus [1] is 70%. Moreover, the minimum inhibitory concentration (MIC) (usually the lowest concentration that inhibits growth of the organism) in the experiment on Candida parapsilosis was 4 µg/mL (≈ 2.96 µM); with Candida albicans, 0.25 µg/mL (≈ 0.185 µM); with Nakaseomyces glabratus, 2 µg/mL (≈ 1.48 µM); in the experiment with Aspergillus fumigatus [4], 0.25 µg/mL (≈ 0.185 µM). The result in the experiment with Aspergillus fumigatus [2] was Active. Moreover, the survival at 1.5 mg/kg in the experiment on Aspergillus fumigatus [3] was 40%.

`CC[C@H](C)C[C@H](C)CCCCCCCCC(=O)N[C@H]1C[C@@H](O)[C@@H](NCCN)NC(=O)[C@@H]2[C@@H](O)CCN2C(=O)[C@H]([C@H](O)CCN)NC(=O)[C@H]([C@H](O)[C@@H](O)c2ccc(O)cc2)NC(=O)[C@@H]2C[C@@H](O)CN2C(=O)[C@H]([C@@H](C)O)NC1=O` [CASPOFUNGIN]: the outcome in the experiment with Aspergillus fumigatus [5] was inactive. Further, the survival at 3 mg/kg in the experiment with Aspergillus fumigatus [1] is 20%. In addition, the MIC in the experiment with Candida parapsilosis was 64 µg/mL (≈ 58.5 µM); in the experiment on Candida albicans, 0.25 µg/mL (≈ 0.229 µM); in the experiment on Nakaseomyces glabratus, more than 64 µg/mL; in the experiment on Aspergillus fumigatus [4], 0.5 µg/mL (≈ 0.457 µM). Also, the survival at 1.5 mg/kg with Aspergillus fumigatus [3] stood at 10%.
